Square brackets hold non-standard residues; d marks the D form. Peptide text beside a SMILES is read from it. Trx = NC[C@H]1CC[C@H](C(=O)O)CC1; 4Amb = NCc1ccc(C(=O)O)cc1; 3Abz = Nc1cccc(C(=O)O)c1; 4Abz = Nc1ccc(C(=O)O)cc1; 2Abz = Nc1ccccc1C(=O)O; Ahx = NCCCCCC(=O)O
How the values were obtained:
KiSS-1 receptor [1] = target: T1, KiSS-1 receptor (Homo sapiens, UniProt Q969F8); assay: Agonist activity at GPR54 expressed in CHO cells assessed as intracellular calcium mobilization at 10 nM relative to KP-10; format: functional, cell-based
T1 sequence (Q969F8 whole entry): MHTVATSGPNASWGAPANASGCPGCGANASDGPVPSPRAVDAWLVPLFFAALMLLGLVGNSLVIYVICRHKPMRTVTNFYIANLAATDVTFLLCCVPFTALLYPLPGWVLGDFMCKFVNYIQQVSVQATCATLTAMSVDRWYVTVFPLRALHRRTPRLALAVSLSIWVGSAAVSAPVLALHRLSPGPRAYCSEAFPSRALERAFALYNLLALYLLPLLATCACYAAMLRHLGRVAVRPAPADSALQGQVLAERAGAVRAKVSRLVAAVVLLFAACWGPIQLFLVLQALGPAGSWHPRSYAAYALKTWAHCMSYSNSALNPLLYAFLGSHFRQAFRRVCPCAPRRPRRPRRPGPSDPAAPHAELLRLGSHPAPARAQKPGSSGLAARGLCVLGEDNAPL
How it was run: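 FLIPR Fluo3 Ca2+ mobilization in CHO/dhfr cells stably expressing GPR54, read over 40 s. Peptide tested at 10 nM (n = 3). Maximum signal expressed as a percentage of the maximum induced by 1 µM KP-10 (n = 3).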

KiSS-1 receptor [2] = target: T1, KiSS-1 receptor; assay: Ratio of EC50 of drug for GPR54 to EC50 of KP-10 for GPR54; format: functional
How it was run: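 Q calculated as EC50(compound)/EC50(KP-10), with KP-10 run as control on each FLIPR Ca2+ plate (GPR54/CHO cells) to correct for plate-to-plate variation.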

KiSS-1 receptor [3] = target: T1, KiSS-1 receptor; assay: Agonist activity at GPR54 expressed in CHO cells assessed as intracellular calcium mobilization; format: functional, cell-based

Structure (SMILES) | Activity (KiSS-1 receptor [1]) | Ratio EC50 (KiSS-1 receptor [2]) | EC50 (KiSS-1 receptor [3])
CC(C)C[C@H](NC(=O)CNC(=O)[C@H](Cc1ccccc1)NC(=O)c1ccc[nH]1)C(=O)N[C@@H](CCCNC(=N)N)C(=O)N[C@@H](Cc1c[nH]c2ccccc12)C(N)=O | 95.8% | 1.7 | 
CC(C)C[C@H](NC(=O)CNC(=O)[C@H](Cc1ccccc1)NC(=O)c1ccc(NC(=N)N)cc1)C(=O)N[C@@H](CCCNC(=N)N)C(=O)N[C@@H](Cc1c[nH]c2ccccc12)C(N)=O | 91.2% | 2.9 | 1.7 nM
CC(C)C[C@H](NC(=O)CNC(=O)[C@H](Cc1ccccc1)NC(=O)c1ccccn1)C(=O)N[C@@H](CCCN=C(N)N)C(=O)N[C@@H](Cc1c[nH]c2ccccc12)C(N)=O |  |  | 0.8 nM
CC(=O)NCc1ccc(C(=O)N[C@@H](Cc2ccccc2)C(=O)NCC(=O)N[C@@H](CC(C)C)C(=O)N[C@@H](CCCNC(=N)N)C(=O)N[C@@H](Cc2c[nH]c3ccccc23)C(N)=O)cc1 (Ac-[4Amb]FGLRW-NH2) | 101% |  | 
CC(C)C[C@H](NC(=O)CNC(=O)[C@H](Cc1ccccc1)NC(=O)c1cc(O)c(O)c(O)c1)C(=O)N[C@@H](CCCNC(=N)N)C(=O)N[C@@H](Cc1c[nH]c2ccccc12)C(N)=O | 1% |  | 
CC(C)C[C@H](NC(=O)CNC(=O)[C@H](Cc1ccccc1)NC(=O)c1ccccc1O)C(=O)N[C@@H](CCCN=C(N)N)C(=O)N[C@@H](Cc1c[nH]c2ccccc12)C(N)=O |  |  | 5 nM
CC(C)C[C@H](NC(=O)CNC(=O)[C@H](Cc1ccccc1)NC(=O)[C@H]1CC[C@H](CN)CC1)C(=O)N[C@@H](CCCNC(=N)N)C(=O)N[C@@H](Cc1c[nH]c2ccccc12)C(N)=O (H-[Trx]FGLRW-NH2) | 9.9% |  | 
CC(C)C[C@H](NC(=O)CNC(=O)[C@H](Cc1ccccc1)NC(=O)c1c[nH]cn1)C(=O)N[C@@H](CCCNC(=N)N)C(=O)N[C@@H](Cc1c[nH]c2ccccc12)C(N)=O | 88.4% |  | 
CC(C)C[C@H](NC(=O)CNC(=O)[C@H](Cc1ccccc1)NC(=O)c1ccccc1N)C(=O)N[C@@H](CCCNC(=N)N)C(=O)N[C@@H](Cc1c[nH]c2ccccc12)C(N)=O (H-[2Abz]FGLRW-NH2) | 94% | 2.8 | 3.1 nM
CC(C)C[C@H](NC(=O)CNC(=O)[C@H](Cc1ccccc1)NC(=O)c1ccc(CO)cc1)C(=O)N[C@@H](CCCN=C(N)N)C(=O)N[C@@H](Cc1c[nH]c2ccccc12)C(N)=O |  |  | 3 nM
CC(C)C[C@H](NC(=O)CNC(=O)[C@H](Cc1ccccc1)NC(=O)c1ccncc1)C(=O)N[C@@H](CCCNC(=N)N)C(=O)N[C@@H](Cc1c[nH]c2ccccc12)C(N)=O | 102% | 2.4 | 1.7 nM
CC(C)C[C@H](NC(=O)CNC(=O)[C@H](Cc1ccccc1)NC(=O)c1ccc(O)cc1)C(=O)N[C@@H](CCCNC(=N)N)C(=O)N[C@@H](Cc1c[nH]c2ccccc12)C(N)=O | 94.6% |  | 
CC(C)C[C@H](NC(=O)CNC(=O)[C@H](Cc1ccccc1)NC(=O)c1ccc(Cl)cc1)C(=O)N[C@@H](CCCNC(=N)N)C(=O)N[C@@H](Cc1c[nH]c2ccccc12)C(N)=O | 91.8% |  | 
CC(C)C[C@H](NC(=O)CNC(=O)[C@H](Cc1ccccc1)NC(=O)c1cccnc1)C(=O)N[C@@H](CCCNC(=N)N)C(=O)N[C@@H](Cc1c[nH]c2ccccc12)C(N)=O | 93.5% | 4.1 | 3 nM
CC(C)C[C@H](NC(=O)CNC(=O)[C@H](Cc1ccccc1)NC(=O)c1ccc[nH]1)C(=O)N[C@@H](CCCN=C(N)N)C(=O)N[C@@H](Cc1c[nH]c2ccccc12)C(N)=O |  |  | 2 nM
CC(C)C[C@H](NC(=O)CNC(=O)[C@H](Cc1ccccc1)NC(=O)c1ccc(N)cc1)C(=O)N[C@@H](CCCNC(=N)N)C(=O)N[C@@H](Cc1c[nH]c2ccccc12)C(N)=O (H-[4Abz]FGLRW-NH2) | 90.4% |  | 
CC(C)C[C@H](NC(=O)CNC(=O)[C@H](Cc1ccccc1)NC(=O)c1ccc(CNCc2ccccc2)cc1)C(=O)N[C@@H](CCCNC(=N)N)C(=O)N[C@@H](Cc1c[nH]c2ccccc12)C(N)=O | 86.5% | 5.6 | 3.3 nM

Structure (SMILES) | Activity (KiSS-1 receptor [1]) | Ratio EC50 (KiSS-1 receptor [2]) | EC50 (KiSS-1 receptor [3])
CC(C)C[C@H](NC(=O)CNC(=O)[C@H](Cc1ccccc1)NC(=O)c1ccc(CN(Cc2ccccn2)Cc2ccccn2)cc1)C(=O)N[C@@H](CCCNC(=N)N)C(=O)N[C@@H](Cc1c[nH]c2ccccc12)C(N)=O | 88.9% |  | 
CC(C)C[C@H](NC(=O)CNC(=O)[C@H](Cc1ccccc1)NC(=O)c1ccc(CO)cc1)C(=O)N[C@@H](CCCNC(=N)N)C(=O)N[C@@H](Cc1c[nH]c2ccccc12)C(N)=O | 95.4% | 4.7 | 
CC(C)C[C@H](NC(=O)CNC(=O)[C@H](Cc1ccccc1)NC(=O)c1ccccc1OC(=O)c1ccccc1O)C(=O)N[C@@H](CCCNC(=N)N)C(=O)N[C@@H](Cc1c[nH]c2ccccc12)C(N)=O | 92.1% | 4 | 3 nM
CC(C)C[C@H](NC(=O)CNC(=O)[C@H](Cc1ccccc1)NC(=O)c1ccc(F)cc1)C(=O)N[C@@H](CCCNC(=N)N)C(=O)N[C@@H](Cc1c[nH]c2ccccc12)C(N)=O | 95.6% |  | 
CC(C)C[C@H](NC(=O)CNC(=O)[C@H](Cc1ccccc1)NC(=O)c1cc(O)c(O)c(O)c1)C(=O)N[C@@H](CCCN=C(N)N)C(=O)N[C@@H](Cc1c[nH]c2ccccc12)C(N)=O |  |  | > 100 nM
CC(C)C[C@H](NC(=O)CNC(=O)[C@H](Cc1ccccc1)NC(=O)c1ccccc1O)C(=O)N[C@@H](CCCNC(=N)N)C(=O)N[C@@H](Cc1c[nH]c2ccccc12)C(N)=O | 90.1% | 6.6 | 
CC(C)C[C@H](NC(=O)CNC(=O)[C@H](Cc1ccccc1)NC(=O)c1c(F)c(F)c(F)c(F)c1F)C(=O)N[C@@H](CCCNC(=N)N)C(=O)N[C@@H](Cc1c[nH]c2ccccc12)C(N)=O | 0.6% |  | > 100 nM
CC(C)C[C@H](NC(=O)CNC(=O)[C@H](Cc1ccccc1)NC(=O)CCCCCN)C(=O)N[C@@H](CCCNC(=N)N)C(=O)N[C@@H](Cc1c[nH]c2ccccc12)C(N)=O (H-[Ahx]FGLRW-NH2) | 1.6% |  | 
COc1ccc(C(=O)N[C@@H](Cc2ccccc2)C(=O)NCC(=O)N[C@@H](CC(C)C)C(=O)N[C@@H](CCCNC(=N)N)C(=O)N[C@@H](Cc2c[nH]c3ccccc23)C(N)=O)cc1 | 104% | 1.6 | 1.2 nM
CC(C)C[C@H](NC(=O)CNC(=O)[C@H](Cc1ccccc1)NC(=O)c1ccc(CNC(=N)N)cc1)C(=O)N[C@@H](CCCNC(=N)N)C(=O)N[C@@H](Cc1c[nH]c2ccccc12)C(N)=O | 93.7% |  | 
CC(C)C[C@H](NC(=O)CNC(=O)[C@H](Cc1ccccc1)NC(=O)c1ccc([N+](=O)[O-])cc1)C(=O)N[C@@H](CCCNC(=N)N)C(=O)N[C@@H](Cc1c[nH]c2ccccc12)C(N)=O | 94.3% | 1.5 | 1 nM
CC(C)C[C@H](NC(=O)CNC(=O)[C@H](Cc1ccccc1)NC(=O)c1ccc(CNCc2ccccn2)cc1)C(=O)N[C@@H](CCCNC(=N)N)C(=O)N[C@@H](Cc1c[nH]c2ccccc12)C(N)=O | 89.3% | 4.5 | 2.7 nM
CC(C)C[C@H](NC(=O)CNC(=O)[C@H](Cc1ccccc1)NC(=O)c1ccc(CN)cc1)C(=O)N[C@@H](CCCNC(=N)N)C(=O)N[C@@H](Cc1c[nH]c2ccccc12)C(N)=O (H-[4Amb]FGLRW-NH2) | 96.5% | 3.4 | 3.1 nM
CC(C)C[C@H](NC(=O)CNC(=O)[C@H](Cc1ccccc1)NC(=O)c1cccc(O)c1)C(=O)N[C@@H](CCCNC(=N)N)C(=O)N[C@@H](Cc1c[nH]c2ccccc12)C(N)=O | 99.7% | 1.6 | 1.2 nM
CC(C)C[C@H](NC(=O)CNC(=O)[C@H](Cc1ccccc1)NC(=O)c1cccc(N)c1)C(=O)N[C@@H](CCCNC(=N)N)C(=O)N[C@@H](Cc1c[nH]c2ccccc12)C(N)=O (H-[3Abz]FGLRW-NH2) | 88.5% | 4.2 | 4.7 nM
CC(C)C[C@H](NC(=O)CNC(=O)[C@H](Cc1ccccc1)NC(=O)c1ccc(CN(Cc2ccccc2)Cc2ccccc2)cc1)C(=O)N[C@@H](CCCNC(=N)N)C(=O)N[C@@H](Cc1c[nH]c2ccccc12)C(N)=O | 9.3% |  | 

Reference: ChEMBL document CHEMBL1145440, “SAR and QSAR studies on the N-terminally acylated pentapeptide agonists for GPR54” (J Med Chem, 2007)
